Measured values reported in ChEMBL document CHEMBL1687897, “Design, synthesis and biological activity of pyrazolo[1,5-a]pyrimidin-7(4H)-ones as novel Kv7/KCNQ potassium channel activators” (Eur J Med Chem, 2011).
pEC50: −log10 of the molar value. Active and inactive are the calls of the source. The calls are words filed in the database; no cut-off is given here.

Assays:
[1] = target: T1, Voltage-gated potassium channel, KQT; KCNQ2(Kv7.2)/KCNQ3(Kv7.3) (Homo sapiens) (UniProt O43526+O43525); experiment: Activation of KCNQ2/Q3 expressed in CHO cells at 100 uM by atomic absorption Rb'+ efflux assay; type: cell-based
Procedure, shortened: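 Stable KCNQ2/KCNQ3 CHO cells were Rb+-loaded 3 h at 37 °C and washed. Compound was given once at a single screening concentration in 20 mM K+ depolarization buffer for 10 min. Supernatant Rb+ was measured by flame atomic absorption at 780 nm. A rubidium response under 15% of control was scored as no activity.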

[2] = target: Voltage-gated potassium channel, KQT; KCNQ2(Kv7.2)/KCNQ3(Kv7.3) (Homo sapiens, UniProt O43525+O43526); experiment: Activation of KCNQ2/Q3 expressed in CHO cells by atomic absorption Rb'+ efflux assay; type: cell-based
Procedure, shortened: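 CHO cells stably expressing KCNQ2/KCNQ3 were plated at 20,000 cells/well overnight at 37 °C. They were loaded 3 h in buffer containing 5.4 mM RbCl (pH 7.4), then washed three times with 5.4 mM KCl buffer. Compound was applied in 20 mM K+ depolarization buffer for 10 min. Supernatant Rb+ was read by flame atomic absorption at 780 nm against a 0–5 mg/l calibration. EC50 from n = 3.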

[3] = target: T1, Voltage-gated potassium channel, KQT; KCNQ2(Kv7.2)/KCNQ3(Kv7.3) (Homo sapiens); experiment: Activation of human KCNQ2/Q3 expressed in CHO cells held at -80 mV for 500 ms followed by depolarized to -40 mV for 800 ms followed by 800 ms pulse-back to -80 mV assessed as increase in both activation and deactivation tail current at 100 uM by whole cell patch-clamp assay
[4] = target: T1, Voltage-gated potassium channel, KQT; KCNQ2(Kv7.2)/KCNQ3(Kv7.3) (Homo sapiens); experiment: Activation of human KCNQ2/Q3 expressed in CHO cells assessed as increase in channel current at -40 mV holding potential at 100 uM by whole cell patch-clamp assay; type: cell-based
Procedure, shortened: (§1)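 Perforated whole-cell patch clamp was run on CHO cells stably expressing KCNQ2/KCNQ3. Cells were held at −80 mV for 500 ms, stepped to −40 mV for 800 ms, then returned to −80 mV for 800 ms. The activation current and the deactivation tail current were measured, with a time course of current recorded at −40 mV.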

[5] = target: T2, Potassium voltage-gated channel subfamily KQT member 1 (Homo sapiens, UniProt P51787); experiment: Activation of KCNQ1 expressed in HEK293 cells by atomic absorption Rb'+ efflux assay; type: cell-based
T2 sequence (P51787 whole entry): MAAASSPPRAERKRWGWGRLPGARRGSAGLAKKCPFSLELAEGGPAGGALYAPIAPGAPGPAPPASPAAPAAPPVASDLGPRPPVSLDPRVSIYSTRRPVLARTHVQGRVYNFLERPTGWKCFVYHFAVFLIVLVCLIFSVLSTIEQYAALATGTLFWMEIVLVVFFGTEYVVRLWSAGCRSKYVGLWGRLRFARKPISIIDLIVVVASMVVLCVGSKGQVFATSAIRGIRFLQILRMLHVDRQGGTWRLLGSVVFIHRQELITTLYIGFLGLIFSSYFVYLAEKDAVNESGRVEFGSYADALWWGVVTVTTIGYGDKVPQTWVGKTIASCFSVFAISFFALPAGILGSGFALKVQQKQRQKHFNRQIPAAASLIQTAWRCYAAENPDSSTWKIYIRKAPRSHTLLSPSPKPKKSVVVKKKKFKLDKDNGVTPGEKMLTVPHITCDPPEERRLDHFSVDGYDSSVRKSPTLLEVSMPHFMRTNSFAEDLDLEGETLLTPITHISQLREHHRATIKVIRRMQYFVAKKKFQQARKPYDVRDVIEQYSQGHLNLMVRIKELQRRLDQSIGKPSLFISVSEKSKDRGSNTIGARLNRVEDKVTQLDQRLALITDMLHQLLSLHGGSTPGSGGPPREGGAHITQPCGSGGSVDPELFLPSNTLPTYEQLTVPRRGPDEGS
Procedure, shortened: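 HEK293 cells stably expressing KCNQ1 (G418 selection) were plated at 20,000 cells/well overnight. They were loaded 3 h with 5.4 mM RbCl buffer at 37 °C and washed. Compound was applied in 20 mM K+ depolarization buffer for 10 min. Supernatant Rb+ was measured by flame atomic absorption at 780 nm. EC50 from n = 3.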

[6] = Selectivity ratio of EC50 for KCNQ1 to KCNQ2/Q3 by atomic absorption Rb'+ efflux assay
[7] = target: T1, Voltage-gated potassium channel, KQT; KCNQ2(Kv7.2)/KCNQ3(Kv7.3) (Homo sapiens); experiment: Activation of human KCNQ2/Q3 expressed in CHO cells held at -80 mV for 500 ms followed by depolarized to -40 mV for 800 ms followed by 800 ms pulse-back to -80 mV assessed as increase in both activation and deactivation tail current at 10 uM by whole cell patch-clamp assay
[8] = target: T1, Voltage-gated potassium channel, KQT; KCNQ2(Kv7.2)/KCNQ3(Kv7.3) (Homo sapiens); experiment: Activation of human KCNQ2/Q3 expressed in CHO cells assessed as increase in channel current at -40 mV holding potential at 10 uM by whole cell patch-clamp assay; type: cell-based; procedure, shortened: as §1

Chain of Voltage-gated potassium channel, KQT; KCNQ2(Kv7.2)/KCNQ3(Kv7.3) (O43526 whole entry): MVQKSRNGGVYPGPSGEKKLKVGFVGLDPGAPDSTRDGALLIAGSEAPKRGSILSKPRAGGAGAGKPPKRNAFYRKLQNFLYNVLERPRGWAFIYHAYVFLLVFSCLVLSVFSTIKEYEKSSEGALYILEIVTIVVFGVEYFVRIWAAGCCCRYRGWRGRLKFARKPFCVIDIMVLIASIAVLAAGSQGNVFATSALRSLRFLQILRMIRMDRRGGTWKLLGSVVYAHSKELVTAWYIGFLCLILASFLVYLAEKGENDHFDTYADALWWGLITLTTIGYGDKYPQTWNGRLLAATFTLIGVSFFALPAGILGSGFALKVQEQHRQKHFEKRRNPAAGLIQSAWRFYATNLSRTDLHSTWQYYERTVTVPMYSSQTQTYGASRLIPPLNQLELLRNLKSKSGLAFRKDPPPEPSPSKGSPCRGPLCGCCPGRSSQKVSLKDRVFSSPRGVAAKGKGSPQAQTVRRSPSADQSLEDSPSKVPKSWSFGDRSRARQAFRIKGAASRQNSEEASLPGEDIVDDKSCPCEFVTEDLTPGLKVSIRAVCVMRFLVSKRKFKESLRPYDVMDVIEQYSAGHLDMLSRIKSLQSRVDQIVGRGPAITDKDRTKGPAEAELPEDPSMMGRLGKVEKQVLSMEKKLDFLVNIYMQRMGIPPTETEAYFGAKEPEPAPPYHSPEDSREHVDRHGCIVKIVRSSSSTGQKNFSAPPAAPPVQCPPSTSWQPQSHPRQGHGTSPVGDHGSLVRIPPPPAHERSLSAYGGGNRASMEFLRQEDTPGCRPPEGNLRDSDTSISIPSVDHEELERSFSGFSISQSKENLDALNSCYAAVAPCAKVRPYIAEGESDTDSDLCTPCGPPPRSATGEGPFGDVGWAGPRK
Chain of Voltage-gated potassium channel, KQT; KCNQ2(Kv7.2)/KCNQ3(Kv7.3) (O43525 whole entry): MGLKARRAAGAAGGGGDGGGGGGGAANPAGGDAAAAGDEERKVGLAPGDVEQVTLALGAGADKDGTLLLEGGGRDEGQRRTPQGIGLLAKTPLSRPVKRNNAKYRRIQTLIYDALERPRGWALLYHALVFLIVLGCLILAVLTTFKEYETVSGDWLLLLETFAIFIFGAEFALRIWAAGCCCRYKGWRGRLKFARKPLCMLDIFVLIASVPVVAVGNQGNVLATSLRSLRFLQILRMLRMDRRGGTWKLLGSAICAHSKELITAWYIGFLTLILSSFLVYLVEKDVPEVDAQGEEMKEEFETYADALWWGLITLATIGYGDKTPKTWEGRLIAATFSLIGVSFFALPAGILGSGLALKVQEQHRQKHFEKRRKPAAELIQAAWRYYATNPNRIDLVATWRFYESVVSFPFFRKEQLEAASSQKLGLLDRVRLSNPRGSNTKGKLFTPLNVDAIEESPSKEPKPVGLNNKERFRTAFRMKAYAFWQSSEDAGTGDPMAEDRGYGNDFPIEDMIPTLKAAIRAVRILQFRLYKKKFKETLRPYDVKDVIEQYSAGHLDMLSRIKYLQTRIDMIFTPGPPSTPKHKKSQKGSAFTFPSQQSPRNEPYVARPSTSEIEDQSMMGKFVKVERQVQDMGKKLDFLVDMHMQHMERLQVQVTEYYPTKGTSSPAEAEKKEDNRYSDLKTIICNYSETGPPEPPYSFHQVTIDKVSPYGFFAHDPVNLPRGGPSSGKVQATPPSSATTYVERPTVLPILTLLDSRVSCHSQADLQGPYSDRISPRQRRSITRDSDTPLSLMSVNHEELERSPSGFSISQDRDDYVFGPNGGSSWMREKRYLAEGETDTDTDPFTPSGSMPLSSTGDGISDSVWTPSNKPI

SMILES | pEC50 [2] | also measured
O=c1cc(CN2CCCCC2)[nH]c2c(-c3ccccc3)c(C(F)(F)F)nn12 | – | Activity [1]: inactive
O=c1cc(-c2cccc([N+](=O)[O-])c2)[nH]c2c(-c3ccccc3)c(C(F)(F)F)nn12 | 6.24 | –
O=c1cc(CCl)[nH]c2c(-c3ccccc3)c(C(F)(F)F)nn12 | 5.64 | Activity [3]: Active; Activity [4]: Active
O=c1cc(C(F)(F)F)[nH]c2c(-c3cccc4ccccc34)c(C(F)(F)F)nn12 | 5.30 | –
Cc1cc(O)n2nc(C(F)(F)F)c(-c3ccccc3)c2n1 | – | Activity [1]: inactive
O=c1cc(C(F)F)[nH]c2c(-c3ccccc3)c(C(F)(F)F)nn12 | 5.37 | –
O=c1cc(CCl)[nH]c2c(-c3cccc4ccccc34)c(C(F)(F)F)nn12 | 5.90 | –
O=c1cc(C(F)(F)F)[nH]c2c(-c3ccc(Cl)cc3)c(C(F)(F)F)nn12 | 5.69 | –
O=c1cc(-c2cc(F)c(Cl)nc2Cl)[nH]c2c(-c3ccccc3)c(C(F)(F)F)nn12 | 7.22 | pEC50 [5]: 4.31; Ratio EC50 [6]: 800; Activity [7]: Active; Activity [8]: Active
COc1ccc(-c2c(C(F)(F)F)nn3c(=O)cc(-c4cc(F)c(Cl)nc4Cl)[nH]c23)cc1OC | 6.64 | –
Cc1nn2c(=O)cc(CCl)[nH]c2c1-c1ccccc1 | – | Activity [1]: inactive
O=c1cc(CCl)[nH]c2c(-c3ccc(Cl)cc3)c(C(F)(F)F)nn12 | 5.63 | –
O=c1cc(-c2cc(F)c(Cl)nc2Cl)[nH]c2c(-c3cccc4ccccc34)c(C(F)(F)F)nn12 | 6.82 | Activity [7]: Active; Activity [8]: Active
O=c1cc(C(F)(F)F)[nH]c2c(-c3ccccc3)cnn12 | – | Activity [1]: inactive
O=c1cc(C(F)(F)F)[nH]c2c(-c3ccccc3)c(C(F)(F)F)nn12 | 5.84 | Activity [3]: Active; Activity [4]: Active
CC(C)(C)c1cc(=O)n2nc(C(F)(F)F)c(-c3cccc4ccccc34)c2[nH]1 | 4.71 | –
O=c1cc(-c2cc(F)c(F)c(F)c2F)[nH]c2c(-c3ccccc3)c(C(F)(F)F)nn12 | 6.22 | –
CCOC(=O)c1c(C(F)(F)F)nn2c(=O)cc(CCl)[nH]c12 | – | Activity [1]: inactive
COc1ccc(-c2cc(=O)n3nc(C(F)(F)F)c(-c4ccccc4)c3[nH]2)cc1 | 5.71 | –
Oc1cc(-c2ccccc2)nc2c(-c3ccccc3)c(C(F)(F)F)nn12 | – | Activity [1]: inactive
O=c1cc(-c2cc(F)c(F)c(F)c2F)[nH]c2c(-c3cccs3)c(C(F)(F)F)nn12 | 6.80 | –
O=c1cc(C(F)(F)F)[nH]c2c(-c3c[nH]c4ccccc34)c(C(F)(F)F)nn12 | – | Activity [1]: inactive
CCOC(=O)Nc1ccc(NCc2ccc(F)cc2)cc1N [EZOGABINE] | 6.37 | Activity [8]: Active
O=c1cc(-c2cccc([N+](=O)[O-])c2)[nH]c2c(-c3cccs3)c(C(F)(F)F)nn12 | 6.24 | –
CC(C)(C)c1cc(=O)n2nc(C(F)(F)F)c(-c3ccccc3)c2[nH]1 | 5.21 | –
O=c1cc(-c2cc(F)c(F)cc2F)[nH]c2c(-c3ccc(Cl)cc3)c(C(F)(F)F)nn12 | 6.68 | –
